# Source: ChEMBL document CHEMBL1155063 (Bioorg Med Chem, 2008)
# What was measured:
# [1] = test system: NCI-H23; assay: Cytotoxicity against human NCI-H23 cells at 10 uM after 48 hrs by MTT assay; type: functional; settings: NCI-H23, 48 h
# How it was run: (§1)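 Single-dose screen on the NCI 60-cell-line panel, run to the Developmental Therapeutics Program protocol (one-dose mean graph). Each value is the growth percentage of treated cells against untreated control cells.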
# [2] = test system: MOLT-4; assay: Cytotoxicity against human MOLT4 cells at 10 uM after 48 hrs by MTT assay; type: functional; settings: MOLT-4, 48 h; how it was run: as §1
# [3] = test system: SW-620; assay: Cytotoxicity against human SW620 cells at 10 uM after 48 hrs by MTT assay; type: functional; settings: SW-620, 48 h, values are per cent of control
# How it was run: (§2)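 Single-dose screen in the NCI 60-cell-line panel, run according to the Developmental Therapeutics Program protocol (one-dose mean graph). The result is the growth percentage of treated cells relative to untreated control cells.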
# [4] = test system: M14; assay: Cytotoxicity against human M14 cells at 10 uM after 48 hrs by MTT assay; type: functional; settings: M14, 48 h, values are per cent of control; how it was run: as §1
# [5] = test system: COLO 205; assay: Cytotoxicity against human COLO205 cells at 10 uM after 48 hrs by MTT assay; type: functional; settings: COLO 205, 48 h, values are per cent of control; how it was run: as §1
# [6] = biological target: T1, Telomerase reverse transcriptase (Homo sapiens, UniProt O14746); assay: Effect on human TERT expressed in BJ1 cells at 100 uM after 24 hrs by SEAP assay relative to control; settings: BJ
# [7] = test system: HCT-116; assay: Growth percent of human HCT116 cells at 10 uM after 48 hrs by MTT assay; settings: HCT-116, 48 h
# [8] = test system: SF-295; assay: Cytotoxicity against human SF295 cells at 10 uM after 48 hrs by MTT assay; type: functional; settings: SF-295, 48 h, values are per cent of control; how it was run: as §1
# [9] = biological target: T1, Telomerase reverse transcriptase; assay: Effect on human TERT expressed in BJ1 cells at 10 uM after 24 hrs by SEAP assay relative to control; settings: BJ
# [10] = biological target: T1, Telomerase reverse transcriptase; assay: Effect on human TERT expressed in H1299 cells at 10 uM after 24 hrs by SEAP assay relative to control
# [11] = test system: SNB-75; assay: Cytotoxicity against human SNB75 cells at 10 uM after 48 hrs by MTT assay; type: functional; settings: SNB-75, 48 h, values are per cent of control; how it was run: as §2
# [12] = test system: SR; assay: Cytotoxicity against human SR cells at 10 uM after 48 hrs by MTT assay; type: functional; how it was run: as §2
# [13] = test system: HCC 2998; assay: Growth percent of human HCC2998 cells at 10 uM after 48 hrs by MTT assay; settings: HCC 2998, 48 h
# [14] = test system: NCI-H460; assay: Growth percent of human NCI-H460 cells at 10 uM after 48 hrs by MTT assay; settings: NCI-H460, 48 h
# [15] = test system: HOP-62; assay: Cytotoxicity against human HOP62 cells at 10 uM after 48 hrs by MTT assay; type: functional; settings: HOP-62, 48 h; how it was run: as §1
# [16] = test system: UACC-62; assay: Cytotoxicity against human UACC62 cells at 10 uM after 48 hrs by MTT assay; type: functional; settings: UACC-62, 48 h, values are per cent of control; how it was run: as §2
# [17] = test system: PC-3; assay: Cytotoxicity against human PC3 cells at 10 uM after 48 hrs by MTT assay; type: functional; settings: PC-3, 48 h, values are per cent of control; how it was run: as §1
# [18] = Cytotoxicity against human TERT immortalized BJ1 cells at 1 uM after 48 hrs by MTT assay relative to control; type: cell-based, BJ
# How it was run: (§3)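 hTERT-immortalized BJ1 fibroblasts were grown in DMEM with 10% FCS, 1 mM pyruvate and 4 mM […]. Cells (about 2 × 10^3 per well) were seeded and held 24 h at 37 °C. Compounds were freshly dissolved in DMSO, diluted into medium and left on the cells 48 h. MTT was added for 4 h, then SDS/DMF lysis buffer for 16 h. Absorbance was read at 550 nm and expressed relative to untreated cells (100%).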
# [19] = test system: Malme-3M; assay: Cytotoxicity against human MALME3M cells at 10 uM after 48 hrs by MTT assay; type: functional; settings: values are per cent of control; how it was run: as §1
# [20] = test system: UO-31; assay: Cytotoxicity against human UO31 cells at 10 uM after 48 hrs by MTT assay; type: functional; settings: UO-31, 48 h, values are per cent of control; how it was run: as §2
# [21] = test system: HL-60; assay: Cytotoxicity against human HL60 cells at 10 uM after 48 hrs by MTT assay; type: functional; settings: HL-60, 48 h; how it was run: as §1
# [22] = test system: OVCAR-4; assay: Cytotoxicity against human OVCAR4 cells at 10 uM after 48 hrs by MTT assay; type: functional; settings: OVCAR-4, 48 h; how it was run: as §1
# [23] = test system: SN12C; assay: Cytotoxicity against human SN12C cells at 10 uM after 48 hrs by MTT assay; type: functional; how it was run: as §1
# [24] = test system: T47D; assay: Cytotoxicity against human T47D cells at 10 uM after 48 hrs by MTT assay; type: functional; how it was run: as §2
# [25] = Cytotoxicity against human TERT immortalized BJ1 cells at 10 uM after 48 hrs by MTT assay relative to control; type: cell-based, BJ; how it was run: as §3
# [26] = test system: NCI-H226; assay: Cytotoxicity against human NCI-H226 cells at 10 uM after 48 hrs by MTT assay; type: functional; settings: NCI-H226, 48 h; how it was run: as §1
# [27] = test system: OVCAR-5; assay: Cytotoxicity against human OVCAR5 cells at 10 uM after 48 hrs by MTT assay; type: functional; settings: OVCAR-5, 48 h; how it was run: as §1
# [28] = test system: SF-268; assay: Cytotoxicity against human SF268 cells at 10 uM after 48 hrs by MTT assay; type: functional; settings: SF-268, 48 h, values are per cent of control; how it was run: as §1
# [29] = test system: MDA-MB-231; assay: Cytotoxicity against human MDA-MB-231/ATCC cells at 10 uM after 48 hrs by MTT assay; type: functional; settings: MDA-MB-231, 48 h; how it was run: as §1
# [30] = test system: ACHN; assay: Cytotoxicity against human ACHN cells at 10 uM after 48 hrs by MTT assay; type: functional; how it was run: as §1
# [31] = test system: TK-10; assay: Cytotoxicity against human TK10 cells at 10 uM after 48 hrs by MTT assay; type: functional; settings: TK-10, 48 h, values are per cent of control; how it was run: as §2
# [32] = test system: OVCAR-8; assay: Cytotoxicity against human OVCAR8 cells at 10 uM after 48 hrs by MTT assay; type: functional; settings: OVCAR-8, 48 h; how it was run: as §1
# [33] = test system: CCRF-CEM; assay: Cytotoxicity against human CCRF-CEM cells at 10 uM after 48 hrs by MTT assay; type: functional; how it was run: as §1
# [34] = test system: LOX IMVI; assay: Cytotoxicity against human LOXIMVI cells at 10 uM after 48 hrs by MTT assay; type: functional; settings: values are per cent of control; how it was run: as §1
# [35] = test system: MDA-MB-435; assay: Cytotoxicity against human MDA-MB-435 cells at 10 uM after 48 hrs by MTT assay; type: functional; settings: MDA-MB-435, 48 h; how it was run: as §1
# [36] = test system: Hs-578T; assay: Cytotoxicity against human HS578T cells at 10 uM after 48 hrs by MTT assay; type: functional; settings: values are per cent of control; how it was run: as §1
# [37] = biological target: T1, Telomerase reverse transcriptase; assay: Effect on human TERT expressed in BJ1 cells at 1 uM after 24 hrs by SEAP assay realtive to control; settings: BJ
# T1 sequence (O14746 whole entry): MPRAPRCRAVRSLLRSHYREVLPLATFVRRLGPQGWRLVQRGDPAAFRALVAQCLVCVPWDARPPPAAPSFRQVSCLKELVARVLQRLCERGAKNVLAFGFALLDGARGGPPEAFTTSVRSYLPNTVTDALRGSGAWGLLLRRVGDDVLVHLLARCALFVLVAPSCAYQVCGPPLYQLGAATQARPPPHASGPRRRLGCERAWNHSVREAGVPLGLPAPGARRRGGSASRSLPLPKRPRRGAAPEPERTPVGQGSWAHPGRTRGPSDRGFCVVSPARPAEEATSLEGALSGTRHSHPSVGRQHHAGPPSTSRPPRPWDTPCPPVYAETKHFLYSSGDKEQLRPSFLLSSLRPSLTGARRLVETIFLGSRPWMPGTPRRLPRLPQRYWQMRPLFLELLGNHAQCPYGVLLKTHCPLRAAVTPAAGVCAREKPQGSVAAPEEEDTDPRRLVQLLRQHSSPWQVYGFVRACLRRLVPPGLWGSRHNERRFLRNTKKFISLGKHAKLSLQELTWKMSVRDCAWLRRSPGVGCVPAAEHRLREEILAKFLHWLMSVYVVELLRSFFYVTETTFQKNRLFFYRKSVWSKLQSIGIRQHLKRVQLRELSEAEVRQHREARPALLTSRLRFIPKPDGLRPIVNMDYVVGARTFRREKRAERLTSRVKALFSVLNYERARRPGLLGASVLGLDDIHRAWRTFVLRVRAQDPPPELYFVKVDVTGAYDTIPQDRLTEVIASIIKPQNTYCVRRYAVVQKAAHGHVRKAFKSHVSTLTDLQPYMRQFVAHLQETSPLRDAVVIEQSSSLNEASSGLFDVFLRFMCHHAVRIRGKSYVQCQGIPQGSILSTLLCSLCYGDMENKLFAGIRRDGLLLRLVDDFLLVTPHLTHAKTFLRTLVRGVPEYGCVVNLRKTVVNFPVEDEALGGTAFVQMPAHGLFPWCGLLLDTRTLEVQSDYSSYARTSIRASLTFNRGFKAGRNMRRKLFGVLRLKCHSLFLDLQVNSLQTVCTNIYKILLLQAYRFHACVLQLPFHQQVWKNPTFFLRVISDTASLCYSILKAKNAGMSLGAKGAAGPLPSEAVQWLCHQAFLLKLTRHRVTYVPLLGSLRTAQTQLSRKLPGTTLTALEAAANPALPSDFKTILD
SMILES,growth percent at 10 µM [1] [%],growth percent at 10 µM [2] [%],"growth, % of control at 10 µM [3] [%]","growth, % of control at 10 µM [4] [%]","growth, % of control at 10 µM [5] [%]",growth percent at 10 µM [7] [%],"growth, % of control at 10 µM [8] [%]",residual activity [10] [%],"growth, % of control at 10 µM [11] [%]",growth percent at 10 µM [12] [%],growth percent at 10 µM [14] [%],growth percent at 10 µM [15] [%],"growth, % of control at 10 µM [16] [%]","growth, % of control at 10 µM [17] [%]","viability at 48 h, 1 µM [18] [%]","growth, % of control at 10 µM [19] [%]","growth, % of control at 10 µM [20] [%]",growth percent at 10 µM [21] [%],growth percent at 10 µM [22] [%],growth percent at 10 µM [23] [%],also measured
O=C(CCN1CCCC1)Nc1ccc2c(c1)C(=O)c1cc(NC(=O)CCN3CCCC3)ccc1C2=O,31.5,23,20,53.9,-29,10.5,48.6,29,77.5,19.8,25.5,18.8,42.7,21.7,82,47,5.27,85.8,49.8,6.68,"residual activity [6]: 109%; residual activity [9]: 67%; growth percent at 10 µM [13]: 20%; growth percent at 10 µM [24]: 59%; viability at 48 h, 10 µM [25]: 68%; growth percent at 10 µM [26]: 41.1%; growth percent at 10 µM [27]: 18.8%; growth, % of control at 10 µM [28]: 26.7%; growth percent at 10 µM [29]: 30.5%; growth percent at 10 µM [30]: 29.6%; growth, % of control at 10 µM [31]: 31.2%; growth percent at 10 µM [32]: 19.6%; growth percent at 10 µM [33]: 3.74%; growth, % of control at 10 µM [34]: 30.7%; growth percent at 10 µM [35]: 68.8%; growth, % of control at 10 µM [36]: 5.26%"
O=C1c2ccc(NC(=O)C3CC3)cc2C(=O)c2cc(NC(=O)C3CC3)ccc21,95.8,94.3,105,98.9,91.9,87.1,86.6,81,89.2,1.69,89,91.6,81,107,60,91.8,95.5,62.5,97.5,82.9,"growth percent at 10 µM [13]: 132%; growth percent at 10 µM [24]: 79.8%; viability at 48 h, 10 µM [25]: 44%; growth percent at 10 µM [26]: 101%; growth percent at 10 µM [27]: 112%; growth, % of control at 10 µM [28]: 95.1%; growth percent at 10 µM [29]: 97%; growth percent at 10 µM [30]: 86.7%; growth, % of control at 10 µM [31]: 136%; growth percent at 10 µM [32]: 94.3%; growth percent at 10 µM [33]: 90.7%; growth, % of control at 10 µM [34]: 90.3%; growth percent at 10 µM [35]: 97.3%; growth, % of control at 10 µM [36]: 119%"
CCN(CC)CCC(=O)Nc1ccc2c(c1)C(=O)c1cc(NC(=O)CCN(CC)CC)ccc1C2=O,30.3,5.42,16.9,62.8,-49.7,-32.5,-19.9,35,46.6,-0.39,9.5,11.7,44.5,13.6,103,62.4,-31.5,14,24.9,8.63,"residual activity [6]: 37%; residual activity [9]: 49%; growth percent at 10 µM [24]: 68.6%; viability at 48 h, 10 µM [25]: 55%; growth percent at 10 µM [26]: 49.9%; growth percent at 10 µM [27]: 33.6%; growth, % of control at 10 µM [28]: 35.2%; growth percent at 10 µM [29]: 31.3%; growth percent at 10 µM [30]: 11.1%; growth, % of control at 10 µM [31]: 17.2%; growth percent at 10 µM [32]: 4.3%; growth percent at 10 µM [33]: -6.02%; growth, % of control at 10 µM [34]: 3.39%; residual activity [37]: 84%; growth percent at 10 µM [35]: 71.1%; growth, % of control at 10 µM [36]: -23.8%"
CC(=O)Nc1ccc2c(c1)C(=O)c1cc(NC(C)=O)ccc1C2=O,94.2,97,103,105,120,102,103,87,107,3.61,109,111,101,103,106,111,96.4,38.7,104,113,"residual activity [6]: 117%; residual activity [9]: 117%; growth percent at 10 µM [13]: 105%; growth percent at 10 µM [24]: 96.2%; viability at 48 h, 10 µM [25]: 91%; growth percent at 10 µM [27]: 102%; growth, % of control at 10 µM [28]: 114%; growth percent at 10 µM [29]: 104%; growth percent at 10 µM [30]: 96.9%; growth, % of control at 10 µM [31]: 118%; growth percent at 10 µM [32]: 99.8%; growth percent at 10 µM [33]: 99.8%; growth, % of control at 10 µM [34]: 99%; residual activity [37]: 123%; growth percent at 10 µM [35]: 109%; growth, % of control at 10 µM [36]: 133%"
